Test results reported in ChEMBL document CHEMBL1150129, “Daucane phytoestrogens: a structure-activity study” (J Nat Prod, 2002).
Active and inactive are the calls of the source. The calls are words filed in the database; no cut-off is given here.

Each compound was assayed against T1, Estrogen receptor (Homo sapiens) (UniProt P03372) (assay: Binding affinity to human ERalpha expressed in yeast relative to estradiol).
T1 sequence (whole entry): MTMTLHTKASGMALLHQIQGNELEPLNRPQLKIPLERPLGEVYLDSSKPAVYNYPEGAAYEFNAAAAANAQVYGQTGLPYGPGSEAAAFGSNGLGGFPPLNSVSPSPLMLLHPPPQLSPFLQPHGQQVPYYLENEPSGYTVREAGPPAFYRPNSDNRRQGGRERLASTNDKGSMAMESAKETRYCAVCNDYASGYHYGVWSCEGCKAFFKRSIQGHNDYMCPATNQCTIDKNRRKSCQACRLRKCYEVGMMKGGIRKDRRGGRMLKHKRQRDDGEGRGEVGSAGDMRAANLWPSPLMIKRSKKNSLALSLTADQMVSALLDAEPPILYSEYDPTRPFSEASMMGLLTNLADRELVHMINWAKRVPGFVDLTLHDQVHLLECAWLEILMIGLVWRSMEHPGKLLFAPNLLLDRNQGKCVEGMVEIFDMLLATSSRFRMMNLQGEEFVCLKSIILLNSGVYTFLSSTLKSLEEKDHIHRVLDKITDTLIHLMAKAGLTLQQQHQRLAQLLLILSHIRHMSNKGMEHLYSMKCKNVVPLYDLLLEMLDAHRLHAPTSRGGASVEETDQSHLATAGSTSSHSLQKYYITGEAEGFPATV
Summary of the method: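 Yeast (Saccharomyces cerevisiae) estrogen screen expressing human ERα with estrogen-responsive sequences driving lac-Z. Compound aliquots dried into wells before assay. β-Galactosidase activity read as chlorophenol red β-D-galactopyranoside hydrolysis, absorbance 540 nm.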

SMILES | Activity
CC(=O)Oc1ccc(C(=O)O[C@H]2CC(C)=CC[C@@]3(C)CC[C@@](O)(C(C)C)[C@H]23)cc1 | 0.2%
CC1=CC[C@@]2(C)CC[C@@](O)(C(C)C)[C@@H]2[C@@H](OC(=O)/C=C/c2ccc(O)c(O)c2)C1 | inactive
COc1cc(C(=O)O[C@H]2CC(C)=CC[C@@]3(C)CC[C@@](O)(C(C)C)[C@H]23)cc(OC)c1OC | inactive
CC1=CC[C@@]2(C)CC[C@@](O)(C(C)C)[C@@H]2[C@@H](OC(=O)CCc2ccc(O)c(O)c2)C1 | inactive
CC1=CC[C@@]2(C)CC[C@@](O)(C(C)C)[C@@H]2[C@@H](OC(=O)/C=C/c2ccc(O)cc2)C1 | < 0.0001%
CC1=CC[C@@]2(C)CC[C@@](O)(C(C)C)[C@@H]2[C@@H](OC(=O)CCc2ccc(O)cc2)C1 | < 0.0001%
COc1cc(/C=C/C(=O)O[C@H]2CC(C)=CC[C@@]3(C)CC[C@@](O)(C(C)C)[C@H]23)cc(OC)c1O | inactive
CC1=CC[C@@]2(C)CC[C@@](O)(C(C)C)[C@@H]2[C@@H](OC(=O)Cc2ccc(O)cc2)C1 | < 0.0001%
CC1=CC[C@@]2(C)CC[C@@](O)(C(C)C)[C@@H]2[C@@H](OC(=O)c2ccc(O)c(O)c2)C1 | < 0.1%
COc1ccc(C(=O)O[C@H]2CC(C)=CC[C@@]3(C)CC[C@@](O)(C(C)C)[C@H]23)cc1 | < 0.0001%
COc1cc(/C=C/C(=O)O[C@H]2CC(C)=CC[C@@]3(C)CC[C@@](O)(C(C)C)[C@H]23)ccc1O | inactive
COc1cc(C(=O)O[C@H]2CC(C)=CC[C@@]3(C)CC[C@@](O)(C(C)C)[C@H]23)ccc1O | inactive
COc1cc(CC(=O)O[C@H]2CC(C)=CC[C@@]3(C)CC[C@@](O)(C(C)C)[C@H]23)ccc1O | inactive
CC1=CC[C@@]2(C)CC[C@@](O)(C(C)C)[C@@H]2[C@@H](OC(=O)c2ccccc2)C1 | inactive

These compounds were tested against T1, Estrogen receptor (Homo sapiens) (assay: Displacement of [2,4,6,7-3H]estradiol from human recombinant ERalpha receptor).
Summary of the method: (§1)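 Recombinant human ERα or ERβ (1.5 nM) with 15 nM [3H]-17β-estradiol and diluted compounds in pH 7.5 Tris buffer with 10% glycerol, 2 mM DTT, 1 mg/mL BSA; overnight at 4 °C. Bound ligand captured on hydroxylapatite, washed thrice (ERα: Tris/KCl/EDTA/EGTA; ERβ: Tris only), ethanol-extracted, radioactivity counted.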

SMILES | Activity [%]
CC(=O)Oc1ccc(C(=O)O[C@H]2CC(C)=CC[C@@]3(C)CC[C@@](O)(C(C)C)[C@H]23)cc1 | < 1

What follows are compounds tested against Estrogen receptor beta (Homo sapiens) (UniProt Q92731) (assay: Displacement of [2,4,6,7-3H]estradiol from human recombinant ERbeta receptor).
Summary of the method: as §1

Estrogen receptor beta (Homo sapiens), sequence (Q92731 whole entry): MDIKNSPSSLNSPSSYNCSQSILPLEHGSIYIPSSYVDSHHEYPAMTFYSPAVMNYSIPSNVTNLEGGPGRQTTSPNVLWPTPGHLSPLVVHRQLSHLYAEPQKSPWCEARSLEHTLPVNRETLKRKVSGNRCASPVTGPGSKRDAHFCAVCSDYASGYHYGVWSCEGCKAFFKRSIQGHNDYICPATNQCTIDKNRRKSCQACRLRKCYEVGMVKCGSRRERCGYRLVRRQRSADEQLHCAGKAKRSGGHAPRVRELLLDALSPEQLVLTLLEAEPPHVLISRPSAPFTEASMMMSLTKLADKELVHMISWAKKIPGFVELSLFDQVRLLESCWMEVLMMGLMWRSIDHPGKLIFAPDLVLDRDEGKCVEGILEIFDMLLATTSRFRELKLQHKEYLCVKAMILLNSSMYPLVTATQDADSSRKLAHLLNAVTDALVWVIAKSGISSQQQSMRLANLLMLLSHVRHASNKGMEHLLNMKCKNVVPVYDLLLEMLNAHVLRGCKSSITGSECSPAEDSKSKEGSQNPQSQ

SMILES | Activity [%]
CC(=O)Oc1ccc(C(=O)O[C@H]2CC(C)=CC[C@@]3(C)CC[C@@](O)(C(C)C)[C@H]23)cc1 | < 1
